# Measured values from ChEMBL document CHEMBL2093137, “WHO-TDR NTD Screening”.
# Assays:
# [1] = test system: Trypanosoma brucei brucei; assay: WHO-TDR: Human African Trypanosomiasis (HAT); type: functional, organism-based; conditions: Squib-427
# Procedure, shortened: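 A diverse library of 10,000 compounds from Life Chemicals, filtered for drug-likeness and reactive groups, was screened against bloodstream forms of Trypanosoma brucei Squib 427 strain in a whole-organism assay. Previously published standard procedures were followed, with reference drugs serving as positive controls. Antiparasitic potency is given as IC50.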
# [2] = WHO-TDR: Cytotoxicity; type: toxicity, cell-based; conditions: human, MRC5 cells
# Onchocerca ochengi [3] = assay: (§1) WHO-TDR: Onchocerciasis; type: functional; set-up: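 at 12.5 µM on microfilariae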
# Procedure, shortened: (§2)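 Whole-organism screen of a 10,000-compound diverse library from Life Chemicals, filtered for drug-likeness and reactive groups, against microfilariae of Onchocerca ochengi or Onchocerca lienalis, used as animal-pathogen stand-ins for the human parasite. The assay followed previously published standard procedures, with reference drugs as positive controls. Activity is reported as percent inhibition and as IC50.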
# Onchocerca ochengi [4] = assay: as §1; type: functional; set-up: concentration or dose not given beside the values; procedure, shortened: as §2; remark: listed apart in the source
# Plasmodium falciparum K1 = assay: WHO-TDR: Malaria; type: functional, organism-based, Homo sapiens; conditions: Erythrocyte
# Procedure, shortened: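 A diverse library of 10,000 compounds from Life Chemicals, filtered for drug-likeness and reactive groups, was screened against the intra-erythrocytic Plasmodium falciparum K1 strain in human red blood cells. Previously published standard procedures were followed, with a reference drug as positive control. Antiplasmodial potency is given as IC50.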
# Trypanosoma cruzi = assay: WHO-TDR: Chagas disease; type: functional, organism-based, Homo sapiens; conditions: MRC5
# Procedure, shortened: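 Intracellular amastigotes of the Trypanosoma cruzi Tulahuen CL2 beta-galactosidase strain, grown in MRC-5SV2 human lung fibroblast host cells, were tested in a whole-organism screen. The compounds came from a 10,000-member diverse Life Chemicals library that had been filtered for drug-likeness and reactive groups. Previously published standard procedures were followed, with a reference drug as positive control, and potency is reported as IC50.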
# Schistosoma mansoni = assay: WHO-TDR: Schistosomiasis; type: functional; set-up: concentration or dose not given beside the values
# Procedure, shortened: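 Whole-organism screen of a 10,000-compound diverse library from Life Chemicals, filtered for drug-likeness and reactive groups, against larval and/or adult worms of Schistosoma mansoni Puerto Rican strain. The assay followed previously published standard procedures, with a reference drug as positive control. Activity is reported as percent inhibition and as IC50.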
# Leishmania infantum = assay: WHO-TDR: Leishmaniasis; type: functional, organism-based, Mus musculus; conditions: Macrophage
# Procedure, shortened: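 A diverse library of 10,000 compounds from Life Chemicals, filtered for drug-likeness and reactive groups, was screened against whole organisms. The targets were intracellular amastigotes of Leishmania infantum MHOM/MA(BE)/67 growing in murine peritoneal macrophages. Previously published standard procedures were followed, with a reference drug as positive control. Antiparasitic potency is given as IC50.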
Compound,IC50 [1],IC50 [2],% Inhibition (Onchocerca ochengi [3]),% Inhibition (Onchocerca ochengi [4]),IC50 (Plasmodium falciparum K1),IC50 (Trypanosoma cruzi),% Inhibition (Schistosoma mansoni),IC50 (Leishmania infantum)
CC1CCN(C(C)CNC(=O)Nc2ccc(F)cc2)CC1 (centres undefined),0.303 µg/mL,> 8.8 µg/mL,0%,0%,3.19 µg/mL,> 8.8 µg/mL,0%,> 8.8 µg/mL
O=C(Nc1ccc(F)cc1)Nc1nc(C(=O)N2CCN(c3ccccc3F)CC2)cs1,0.459 µg/mL,5.3 µg/mL,0%,0%,4.63 µg/mL,4.32 µg/mL,0%,> 13.3 µg/mL
O=C(Cn1c(=O)n(Cc2cccs2)c(=O)c2ncccc21)OCc1ccccc1,> 12.2 µg/mL,> 12.2 µg/mL,100%,0%,> 12.2 µg/mL,> 12.2 µg/mL,0%,> 12.2 µg/mL
CN1C(=O)C(C)(C)COc2ccc(NS(=O)(=O)c3ccccc3F)cc21,> 11.4 µg/mL,> 11.4 µg/mL,100%,0%,> 11.4 µg/mL,> 11.4 µg/mL,0%,> 11.4 µg/mL
C=CCN1C(=O)C(C)(C)COc2ccc(NS(=O)(=O)c3ccc4c(c3)OCCO4)cc21,> 13.3 µg/mL,> 13.3 µg/mL,100%,0%,> 13.3 µg/mL,> 13.3 µg/mL,0%,> 13.3 µg/mL
O=S(=O)(Nc1cccc(-c2nc3ccccc3s2)c1)c1ccc(Cl)s1,> 12.2 µg/mL,> 12.2 µg/mL,100%,0%,> 12.2 µg/mL,4.01 µg/mL,0%,> 12.2 µg/mL
O=S(=O)(Nc1nc2c(Cl)cccc2s1)c1ccc(Cl)s1,> 11 µg/mL,> 11 µg/mL,100%,0%,> 11 µg/mL,10.4 µg/mL,0%,> 11 µg/mL
O=C(NCC1CC(=O)N(c2ccc(Cl)cc2)C1)NC1CCCCC1 (centres undefined),> 10.5 µg/mL,> 10.5 µg/mL,0%,100%,> 10.5 µg/mL,> 10.5 µg/mL,0%,> 10.5 µg/mL
CC1(C)COc2ccc(NS(=O)(=O)c3cccc4ccccc34)cc2NC1=O,6.16 µg/mL,> 11.9 µg/mL,100%,0%,> 11.9 µg/mL,> 11.9 µg/mL,0%,> 11.9 µg/mL
Cc1ccc2nc(-c3ccc(NC(=O)CC4CSc5nc(C)cc(=O)n54)cc3)sc2c1 (centres undefined),> 13.5 µg/mL,> 13.5 µg/mL,100%,0%,3.38 µg/mL,> 13.5 µg/mL,0%,> 13.5 µg/mL
O=C(CC1CSc2nccc(=O)n21)Nc1ccc(Cl)c(Cl)c1 (centres undefined),> 10.7 µg/mL,> 10.7 µg/mL,100%,0%,> 10.7 µg/mL,> 10.7 µg/mL,0%,> 10.7 µg/mL
Cc1cc(=O)[nH]c(-n2nc(C)cc2NC(=O)c2c(F)cccc2Cl)n1,1.96 µg/mL,0.39 µg/mL,0%,0%,3.62 µg/mL,0.331 µg/mL,0%,5.62 µg/mL
CCc1ccc2nc(N(CCN(CC)CC)C(=O)Cc3ccc4c(c3)OCO4)sc2c1,0.457 µg/mL,> 14.3 µg/mL,0%,0%,4.52 µg/mL,3.61 µg/mL,0%,7.4 µg/mL
O=C1CC(CNS(=O)(=O)c2ccccc2C(F)(F)F)CN1c1ccc(Cl)cc1 (centres undefined),4.25 µg/mL,> 13 µg/mL,100%,0%,> 13 µg/mL,4.11 µg/mL,0%,> 13 µg/mL
CCCN1C(=O)C(C)(C)COc2cc(NS(=O)(=O)Cc3ccc(C)cc3)ccc21,4.62 µg/mL,> 12.5 µg/mL,100%,60%,> 12.5 µg/mL,> 12.5 µg/mL,0%,> 12.5 µg/mL
O=C(NCCc1c[nH]c2ccccc12)c1n[nH]c2ccccc12,> 9.13 µg/mL,> 9.13 µg/mL,100%,0%,> 9.13 µg/mL,8.2 µg/mL,0%,> 9.13 µg/mL
Cc1ccc(S(=O)(=O)N2CCCCC2CC(=O)Nc2ccc(F)c(C(F)(F)F)c2)cc1 (centres undefined),6.11 µg/mL,> 13.8 µg/mL,0%,0%,> 13.8 µg/mL,0.889 µg/mL,0%,> 13.8 µg/mL
CSCc1csc(NC(=O)Cc2ccc(Cl)cc2)n1,3 µg/mL,3.7 µg/mL,100%,75%,5.98 µg/mL,2.47 µg/mL,0%,> 9.38 µg/mL
CN1CCN(C(CNC(=O)COc2ccccc2F)c2ccc3c(c2)CCN3C)CC1 (centres undefined),4.14 µg/mL,> 12.8 µg/mL,0%,0%,3.56 µg/mL,> 12.8 µg/mL,0%,1.9 µg/mL
Cc1[nH]c2ccccc2c1S(=O)(=O)CCNC(=O)Nc1ccc(C(F)(F)F)cc1,> 12.8 µg/mL,> 12.8 µg/mL,100%,0%,> 12.8 µg/mL,> 12.8 µg/mL,0%,> 12.8 µg/mL
O=C(CSc1ncc(-c2ccccc2)[nH]1)N1CCCc2ccccc21,> 10.5 µg/mL,> 10.5 µg/mL,100%,0%,> 10.5 µg/mL,> 10.5 µg/mL,0%,> 10.5 µg/mL
O=C(COc1ccc(F)cc1)NCC(c1ccsc1)N1CCc2ccccc2C1 (centres undefined),4.19 µg/mL,> 12.3 µg/mL,100%,0%,> 12.3 µg/mL,3.73 µg/mL,0%,> 12.3 µg/mL
O=C(Cc1csc(SCc2ccc(Cl)cc2)n1)NCCC1=CCCCC1,3.86 µg/mL,> 12.2 µg/mL,100%,0%,> 12.2 µg/mL,3.58 µg/mL,0%,> 12.2 µg/mL
